The source made the active and inactive calls. The rule behind the calls is not given here.
Columns and labels:
[1] = molecular target: T1, Amine oxidase [flavin-containing] A (Mus musculus, UniProt Q64133); assay: Inhibition of MAO A in mouse GL26 cells preincubated for 20 mins followed by 14C-labeled 5-hydroxytryptamine addition and measured after 20 mins by scintillation counter analysis; assay type: cell-based
T1 sequence (Q64133 whole entry): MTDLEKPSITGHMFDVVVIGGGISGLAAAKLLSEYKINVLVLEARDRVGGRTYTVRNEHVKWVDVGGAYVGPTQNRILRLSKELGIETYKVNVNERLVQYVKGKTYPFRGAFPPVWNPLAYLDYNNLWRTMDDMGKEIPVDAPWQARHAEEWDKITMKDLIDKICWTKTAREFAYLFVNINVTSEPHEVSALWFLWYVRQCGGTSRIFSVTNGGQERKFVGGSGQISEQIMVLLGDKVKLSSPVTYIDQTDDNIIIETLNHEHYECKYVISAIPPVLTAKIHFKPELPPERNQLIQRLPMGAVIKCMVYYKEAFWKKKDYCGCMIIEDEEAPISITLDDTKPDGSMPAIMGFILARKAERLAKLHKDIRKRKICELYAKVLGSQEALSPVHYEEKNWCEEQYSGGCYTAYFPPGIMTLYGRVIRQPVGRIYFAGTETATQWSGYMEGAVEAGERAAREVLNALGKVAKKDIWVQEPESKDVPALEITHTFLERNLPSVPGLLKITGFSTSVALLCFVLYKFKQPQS

SNB-19 = assay: Growth inhibition of human SNB-19 cells incubated for 48 hrs by SRB assay; assay type: functional
In short: (§1)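 NCI-60 panel screen: cells seeded at 5000 to 40000 per well according to doubling time, 24 h before drug addition at various concentrations. A time-zero plate was TCA-fixed at drug addition. After 48 h drug exposure, growth was read by sulforhodamine B staining. Percent growth = [(Ti − Tz)/(C − Tz)] × 100, and GI50 is the concentration at which this equals 50.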

[2] = Antiproliferative activity against human patient-derived TMZ-resistant GBM cells with MGMT negative P3R cell assessed as inhibition of cell growth measured after 72 hrs by CCK8 method; assay type: functional, cell-based
In short: (§2)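 Cell lines from ATCC or from patient surgical specimens (P1S, P3, P3R), kept in DMEM with 10% FBS and 1% penicillin/streptomycin at 37°C, 5% CO₂. P3R medium also held 50 μM TMZ. Cells were seeded at 2×10³/well 24 h before compound, then exposed 72 h.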

[3] = Toxicity in C57BL/6J mouse assessed as change in body weight at 25 mg/kg, ip measured after 3 days; assay type: organism-based; conditions: in vivo, 72 h, time 3 day
In short: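 Male C57BL/6J mice, 8-9 weeks old, given 2 × 10⁵ GL26 cells subcutaneously in the lower back. From day 9, when tumor was visible, dosing was i.p. for 14 days with vehicle, clorgyline 10 mg/kg daily, or test compounds 25 mg/kg daily for the first 3 days then every 3 days. Tumor was measured by caliper, volume = length × width² ÷ 2, and TGI% was taken against the vehicle-group mean. Body weight was tracked.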

HCT-116 [4] = assay: Growth inhibition of human HCT-116 cells incubated for 48 hrs by SRB assay; assay type: functional; in short: as §1
[5] = Antiproliferative activity against human patient-derived P3 cell assessed as inhibition of cell growth measured after 72 hrs by CCK8 method; assay type: functional, cell-based; in short: as §2
[6] = Antiproliferative activity against human patient-derived, TMZ-resistant and concurrent chemo-radiotherapy (CCRT)-resistant P1S cell assessed as inhibition of cell growth measured after 72 hrs by CCK8 method; assay type: functional, cell-based; in short: as §2
[7] = Antiproliferative activity against human U373 MG cells assessed as inhibition of cell growth measured after 72 hrs by CCK8 method; assay type: functional, cell-based, U-373MG ATCC; in short: as §2
U-251 [8] = assay: Upregulation of HSP70 expression in human Temozolomide-resistant U-251 cells incubated for 24 hrs by Western blot analysis; assay type: functional, cell-based; conditions: dose 0.1-3 µM
[9] = Antiproliferative activity against mouse GL26 cells assessed as inhibition of cell growth measured after 48 hrs by MTT assay; assay type: functional, cell-based; conditions: GL26, 48 h
In short: (§3)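 Cells plated at 5×10³ per well 24 h before compound and grown in DMEM with 10% FBS at 37°C, 5% CO₂. After 48 h exposure, the medium was replaced with 0.5 mg/mL MTT for 3 h. Formazan was dissolved in DMSO and read at 570 nm.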

SNB-75 = assay: Growth inhibition of human SNB-75 cells incubated for 48 hrs by SRB assay; assay type: functional; in short: as §1
U-251 [10] = assay: Antiproliferative activity against human Temozolomide-resistant U-251 cells assessed as inhibition of cell growth measured after 48 hrs by MTT assay; assay type: functional, cell-based; conditions: U-251, 48 h; in short: as §3
RPMI-8226 = assay: Growth inhibition of human RPMI-8226 cells incubated for 48 hrs by SRB assay; assay type: functional; in short: as §1
SF-295 = assay: Growth inhibition of human SF-295 cells incubated for 48 hrs by SRB assay; assay type: functional; in short: as §1
HL-60 = assay: Growth inhibition of human HL-60 cells incubated for 48 hrs by SRB assay; assay type: functional; in short: as §1
A 172 = assay: Antiproliferative activity against human A-172 cells assessed as inhibition of cell growth measured after 72 hrs by CCK8 method; assay type: functional, cell-based; conditions: A 172, 72 h; in short: as §2
SF-268 = assay: Growth inhibition of human SF-268 cells incubated for 48 hrs by SRB assay; assay type: functional; in short: as §1
U-251 [11] = assay: Growth inhibition of human U-251 cells incubated for 48 hrs by SRB assay; assay type: functional; in short: as §1
[12] = molecular target: Heat shock protein HSP 90-alpha (Homo sapiens, UniProt P07900); assay: Inhibition of human recombinant HSP90alpha preincubated for 30 mins followed by FITC-GM addition and mesured after 3 hrs by fluorescence polarization assay
GL26 [13] = assay: Downregulation of IFN-gamma induced PD-L1 expression in mouse GL26 cells incubated for 24 hrs by flow cytometry analysis; assay type: functional, cell-based
In short: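 GL26 cells at 3.6 × 10⁵ per well were treated at various concentrations with or without 10 ng/mL IFN-γ for 24 h. Cells were stained with goat anti-PD-L1 for 1 h in PBS/0.05% BSA, then FITC donkey anti-goat for 1 h, and read by flow cytometry. MFI was normalised to the secondary-antibody-only isotype control and expressed as an MFI ratio.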

SF-539 = assay: Growth inhibition of human SF-539 cells incubated for 48 hrs by SRB assay; assay type: functional; in short: as §1
[14] = Antitumor activity against mouse GL26 cells xenografted in C57BL/6J mouse model assessed as tumor growth inhibition at 25 mg/kg, ip administered daily for 3 days followed by every 3 days for 14 days by caliper method relative to control; assay type: functional; conditions: GL26, 336 h, time 14 day, read-out: TGI
In short: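 Male C57BL/6J mice aged 8-9 weeks received 2 × 10⁵ GL26 cells subcutaneously in the lower back. From day 9 after implantation, once tumours were palpable, 25 mg/kg was given i.p. daily for 3 days and then every 3 days over 14 days. Caliper volume was length × width² ÷ 2. TGI% was taken relative to the mean tumour size of the vehicle group.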

GL26 [15] = assay: Upregulation of HSP70 expression in mouse GL26 cells incubated for 24 hrs by Western blot analysis; assay type: functional, cell-based; conditions: dose 0.1-3 µM
LN-229 = assay: Antiproliferative activity against human LN-229 cells assessed as inhibition of cell growth measured after 72 hrs by CCK8 method; assay type: functional, cell-based; conditions: LN-229, 72 h; in short: as §2
U-251 [16] = assay: Downregulation of HER2 expression in human Temozolomide-resistant U-251 cells incubated for 24 hrs by Western blot analysis; assay type: functional, cell-based; conditions: dose 0.1-3 µM
NCI-H522 = assay: Growth inhibition of human NCI-H522 cells incubated for 48 hrs by SRB assay; assay type: functional; in short: as §1
A549 = assay: Growth inhibition of human A549 cells incubated for 48 hrs by SRB assay; assay type: functional; in short: as §1
GL26 [17] = assay: Downregulation of Akt phosphorylation expression at Ser 473 residues in mouse GL26 cells incubated for 24 hrs by Western blot analysis; assay type: functional, cell-based; conditions: dose 0.1-3 µM
T98G = assay: Antiproliferative activity against human T98G cells assessed as inhibition of cell growth measured after 72 hrs by CCK8 method; assay type: functional, cell-based; in short: as §2
HCT-116 [18] = assay: Downregulation of PD-L1 expression in human HCT-116 cells; assay type: functional, cell-based
In short: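 HCT116 cells at 3 × 10⁵ per well were treated at various concentrations with or without 20 ng/mL IFN-γ for 48 h. Cells were stained with mouse anti-PD-L1 for 1 h in PBS/0.05% BSA, then FITC goat anti-mouse for 1 h. Surface FITC mean fluorescence intensity was measured by flow cytometry.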

U-251 [19] = assay: Downregulation of Akt phosphorylation expression at Ser 473 residues in human Temozolomide-resistant U-251 cells incubated for 24 hrs by Western blot analysis; assay type: functional, cell-based; conditions: dose 0.1-3 µM
GL26 [20] = assay: Downregulation of HER2 expression in mouse GL26 cells incubated for 24 hrs by Western blot analysis; assay type: functional, cell-based; conditions: dose 0.1-3 µM
NCI-H460 = assay: Growth inhibition of human NCI-H460 cells incubated for 48 hrs by SRB assay; assay type: functional; in short: as §1
U-87 MG = assay: Antiproliferative activity against human U-87 MG cells assessed as inhibition of cell growth measured after 72 hrs by CCK8 method; assay type: functional, cell-based, U-87MG ATCC; in short: as §2
K562 = assay: Growth inhibition of human K562 cells incubated for 48 hrs by SRB assay; assay type: functional; in short: as §1

Compound C#CCN(C)CCCOc1cc(NC(=O)c2cc(C(C)C)c(O)cc2O)ccc1Cl has an IC50 [1] of 2360 nM.
For C#CCN(C)CCCOc1cc(N(C)C(=O)c2cc(C(C)C)c(O)cc2O)ccc1Cl, the IC50 [1] was > 10000 nM.
C#CCN(C)CCCOc1cc(N(CCC)C(=O)c2cc(C(C)C)c(O)cc2O)ccc1Cl showed an IC50 [1] of 860 nM.
Compound C#CCN(C)CCCOc1cccc(N(CC)C(=O)c2cc(C(C)C)c(O)cc2O)c1Cl has an IC50 [1] of 2270 nM.
In the case of C#CCN(C)CCCOc1cccc(N(CCC)C(=O)c2cc(C(C)C)c(O)cc2O)c1Cl, the IC50 [1] is reported as 880 nM.
Compound C#CCN(C)CCCOc1ccc(N(C)C(=O)c2cc(C(C)C)c(O)cc2O)cc1Cl has a GI50 (SNB-19) of 440 nM, an IC50 [2] of 2530 nM and an IC50 [1] of 1770 nM. The Activity [3] was “Toxic”, the GI50 (HCT-116 [4]) was 80 nM and the IC50 [5] was 2730 nM. The IC50 [6] was 860 nM, the IC50 [7] was 1460 nM and the Activity (U-251 [8]) was “Dose-Dependent Effect”. The IC50 [9] was 730 nM, the GI50 (SNB-75) was 420 nM and the IC50 (U-251 [10]) was 840 nM. The GI50 (RPMI-8226) was 380 nM, the GI50 (SF-295) was 290 nM and the GI50 (HL-60) was 40 nM. For the same compound, the IC50 (A 172) was 3310 nM, the GI50 (SF-268) was 520 nM and the GI50 (U-251 [11]) was 320 nM. The IC50 [12] was 19 nM, the Activity (GL26 [13]) was “Dose-Dependent Effect” and the GI50 (SF-539) was 320 nM. The inhibition in vivo at 25 mg/kg [14] was 63.2%, the Activity (GL26 [15]) was “Dose-Dependent Effect” and the IC50 (LN-229) was 400 nM. The Activity (U-251 [16]) was “Dose-Dependent Effect”, the GI50 (NCI-H522) was 80 nM and the GI50 (A549) was 190 nM. For the same compound, the Activity (GL26 [17]) was “Dose-Dependent Effect”, the IC50 (T98G) was 460 nM and the Activity (HCT-116 [18]) was “Active”. The Activity (U-251 [19]) was “Dose-Dependent Effect”, the Activity (GL26 [20]) was “Dose-Dependent Effect” and the GI50 (NCI-H460) was 40 nM. For the same compound, the IC50 (U-87 MG) was 350 nM and the GI50 (K562) was 70 nM.
For CC(C)c1cc(-c2n[nH]c(=O)n2-c2ccc3c(ccn3C)c2)c(O)cc1O [GANETESPIB], the IC50 [1] was > 10000 nM, the IC50 (U-251 [10]) was > 10000 nM and the Activity (U-251 [16]) was “Dose-Dependent Effect”. For the same compound, the Activity (GL26 [17]) was “Dose-Dependent Effect”, the Activity (U-251 [19]) was “Dose-Dependent Effect” and the Activity (GL26 [20]) was “Dose-Dependent Effect”.
